According to ChEMBL document CHEMBL3576820, “Discovery of benzimidazole oxazolidinediones as novel and selective nonsteroidal mineralocorticoid receptor antagonists” (ACS Med Chem Lett, 2015):
The source made the active and inactive calls. The rule behind the calls is not given here.

Key:
[1] = Plasma clearance in Wistar han rat at 2 mg/kg, po and 1 mg/kg, iv; type: ADME, organism-based
How it was run: (§1)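 Wistar Han rats. IV dose 1 mg/kg in DMSO/PEG200/water (10:60:30), n=2. Oral dose 2 mg/kg in imwitor/tween (1:1) by gavage, n=3. Values are averages. Derived: F%, plasma clearance, Vdss, terminal half-life and oral AUC normalized to dose.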

[2] = Metabolic stability in rat liver microsomes assessed as compound remaining at 1 uM after 0.5 hrs; type: ADME; conditions: read-out: Stability
[3] = Volume of distribution at steady state in Wistar han rat at 2 mg/kg, po and 1 mg/kg, iv; type: ADME, organism-based; conditions: in vivo, read-out: Vdss; how it was run: as §1
[4] = target: T1, Estrogen receptor (Homo sapiens, UniProt P03372); assay: Antagonist activity at human estrogen receptor alpha expressed in CHOK1 cells assessed as inhibition of beta-estradiol-induced protein interaction with steroid receptor co-activator peptide after overnight incubation by beta-galactosidase reporter gene assay; type: cell-based, CHO-K1
T1 sequence (P03372 whole entry): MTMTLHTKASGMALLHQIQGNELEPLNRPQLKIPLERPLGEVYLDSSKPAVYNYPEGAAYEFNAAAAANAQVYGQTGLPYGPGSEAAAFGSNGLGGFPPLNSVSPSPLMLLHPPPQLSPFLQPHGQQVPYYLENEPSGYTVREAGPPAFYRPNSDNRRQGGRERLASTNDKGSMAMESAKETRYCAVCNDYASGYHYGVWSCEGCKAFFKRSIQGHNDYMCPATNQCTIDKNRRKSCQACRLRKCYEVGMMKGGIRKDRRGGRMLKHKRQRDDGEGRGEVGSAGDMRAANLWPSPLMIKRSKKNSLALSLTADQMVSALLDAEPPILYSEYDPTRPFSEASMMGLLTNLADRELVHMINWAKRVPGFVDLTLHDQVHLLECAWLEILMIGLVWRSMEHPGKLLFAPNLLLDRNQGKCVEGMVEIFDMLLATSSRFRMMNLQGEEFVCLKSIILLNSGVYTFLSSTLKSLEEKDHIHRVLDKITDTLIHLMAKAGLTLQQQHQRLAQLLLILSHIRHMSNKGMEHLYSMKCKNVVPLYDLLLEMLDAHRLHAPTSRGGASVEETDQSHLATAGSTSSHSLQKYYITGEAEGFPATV

[5] = target: T2, Mineralocorticoid receptor (Homo sapiens, UniProt P08235); assay: Antagonist activity at human mineralocorticoid receptor overexpressed in CHOK1 cells assessed as inhibition of aldosterone-induced protein interaction with coactivator peptide after 6 hrs by luminescence assay; type: cell-based, CHO-K1
T2 sequence (P08235 whole entry): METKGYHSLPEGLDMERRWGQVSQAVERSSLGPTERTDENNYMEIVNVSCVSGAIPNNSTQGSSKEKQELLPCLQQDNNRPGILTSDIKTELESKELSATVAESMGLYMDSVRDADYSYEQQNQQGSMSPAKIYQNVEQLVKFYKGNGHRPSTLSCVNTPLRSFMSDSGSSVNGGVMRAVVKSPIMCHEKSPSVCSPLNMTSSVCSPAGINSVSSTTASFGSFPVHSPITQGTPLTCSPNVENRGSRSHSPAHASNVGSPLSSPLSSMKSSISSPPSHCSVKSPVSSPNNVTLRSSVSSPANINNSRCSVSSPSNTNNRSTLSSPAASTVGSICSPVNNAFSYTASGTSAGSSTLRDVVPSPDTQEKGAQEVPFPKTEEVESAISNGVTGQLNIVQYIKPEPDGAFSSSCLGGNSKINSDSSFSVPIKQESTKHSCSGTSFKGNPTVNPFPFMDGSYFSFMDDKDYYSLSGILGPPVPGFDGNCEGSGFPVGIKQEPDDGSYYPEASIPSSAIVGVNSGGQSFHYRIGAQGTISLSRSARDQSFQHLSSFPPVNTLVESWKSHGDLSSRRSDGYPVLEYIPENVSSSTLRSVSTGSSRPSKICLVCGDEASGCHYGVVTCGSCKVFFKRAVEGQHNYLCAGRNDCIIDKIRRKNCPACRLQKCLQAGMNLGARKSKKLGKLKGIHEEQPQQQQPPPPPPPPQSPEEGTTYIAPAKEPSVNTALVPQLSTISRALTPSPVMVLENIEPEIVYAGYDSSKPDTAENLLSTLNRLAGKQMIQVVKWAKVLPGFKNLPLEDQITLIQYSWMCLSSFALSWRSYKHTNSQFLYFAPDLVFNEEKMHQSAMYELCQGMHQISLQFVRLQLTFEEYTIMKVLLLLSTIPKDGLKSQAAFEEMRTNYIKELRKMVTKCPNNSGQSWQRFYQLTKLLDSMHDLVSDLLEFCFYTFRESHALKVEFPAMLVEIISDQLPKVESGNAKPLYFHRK

[6] = Oral bioavailability in Wistar han rat at 2 mg/kg; type: ADME, organism-based; conditions: in vivo; how it was run: as §1
[7] = Terminal half life in Wistar han rat at 2 mg/kg, po and 1 mg/kg, iv; type: ADME, organism-based; conditions: in vivo, read-out: beta t1/2 (converted); how it was run: as §1
[8] = Metabolic stability in human liver microsomes assessed as compound remaining at 1 uM after 0.5 hrs; type: ADME; conditions: read-out: Stability
[9] = target: T3, Estrogen receptor (Homo sapiens) (UniProt P03372); assay: Agonist activity at human estrogen receptor alpha by cell-based assay
T3 sequence (whole entry): T1 sequence (P03372 whole entry)

[10] = Fraction unbound in 10% rat plasma; type: ADME, cell-free; conditions: 10% plasma
How it was run: (§2)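 Free fraction measured in the presence of 10% plasma (human or rat), taken as correlating with the free fraction in whole plasma.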

[11] = Fraction unbound in 10% human plasma; type: ADME, cell-free; conditions: 10% plasma; how it was run: as §2

SMILES	clearance [1] [mL/min/kg]	remaining at 0.5 h, 1 µM [2] [%]	Vd [3] [L/kg]	IC50 [4] [nM]	IC50 [5] [nM]	bioavailability [6] [%]	half-life [7] [h]	remaining at 0.5 h, 1 µM [8] [%]	Activity [9]	fraction unbound [10]	fraction unbound [11]
Cc1nocc1-c1ccc2[nH]c([C@@]3(Cc4ccccc4)OC(=O)N([C@H](C)c4ccc(F)cc4)C3=O)nc2c1	20	54	1.9	4900	39	54	1.2	27	inactive		
C[C@H](c1ccc(F)cc1)N1C(=O)O[C@](Cc2ccccc2)(c2nc3c(NS(C)(=O)=O)cccc3[nH]2)C1=O	55	44	3.2	> 20000	210	15	1.2	46	inactive	0.064	0.058
C[C@H](c1ccc(F)cc1)N1C(=O)O[C@](Cc2ccccc2)(c2nc3cc(-c4cccnc4)ccc3[nH]2)C1=O	80	45	5	7900	34	11	0.94	94	inactive	0.008	0.002
C[C@H](c1ccc(F)cc1)N1C(=O)O[C@](Cc2ccccc2)(c2nc3cc(Cl)ccc3[nH]2)C1=O	47	14	4.6	3300	160	15	1.5	55	inactive	0.01	0.002
C[C@H](c1ccc(F)cc1)N1C(=O)O[C@](Cc2ccccc2)(c2nc3cc(C(F)(F)F)ccc3[nH]2)C1=O	33	41	3.4	3000	120	36	1.7	89	inactive	0.007	0.002
C[C@H](c1ccc(F)cc1)N1C(=O)O[C@](Cc2ccccc2)(c2nc3cc(NS(C)(=O)=O)ccc3[nH]2)C1=O	32	80	1.8	17000	220	6	1.6	93	inactive	0.064	0.034
C[C@H](c1ccc(F)cc1)N1C(=O)O[C@](Cc2ccccc2)(c2nc3cc(-c4cc[nH]n4)ccc3[nH]2)C1=O	19	62	1.6	6300	120	27	1.8	86	inactive	0.017	0.04
C[C@H](c1ccc(F)cc1)N1C(=O)O[C@](Cc2ccccc2)(c2nc3cc(N4CCOCC4)ccc3[nH]2)C1=O	67	92	2.3	6100	40	44	0.69	81	inactive	0.065	0.093
